Experiments:
Format in all cases: cell-based
Huh-7 [1] = assay: Inhibition of NS5A in Hepatitis C virus subtype 3a infected in human HuH7 cells assessed as reduction in viral replication by luciferase reporter gene assay
Method in brief: (§1)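 Transient replicon assay with GT1a-H77, GT1b-Con1 or chimeric replicons, electroporated into a Huh7-derived cell line. Percent inhibition of replication, read as a drop in luciferase signal, was calculated at each concentration to give EC90. Values are means of at least two experiments.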

[2] = tested on: Nonstructural protein 5A (Hepatitis C virus), Q5L478 [UNDEFINED MUTATION]; assay: Inhibition of NS5A L31V mutant in Hepatitis C virus subtype 1a infected in human HuH7 cells assessed as reduction in viral replication by luciferase reporter gene assay; conditions: Huh-7
Method in brief: (§2)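 NS5A resistance variants engineered into GT1a-H77 or GT1b-Con1 replicons. Each variant replicon is transfected transiently by electroporation into a Huh7-derived cell line. Percent inhibition is taken from the drop in luciferase signal at each compound concentration, and EC90 is calculated from these. Values are means of at least two experiments.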

Huh-7 [3] = assay: Inhibition of NS5A in Hepatitis C virus subtype 2b infected in human HuH7 cells assessed as reduction in viral replication by luciferase reporter gene assay; method in brief: as §1
Huh-7 [4] = assay: Inhibition of NS5A in Hepatitis C virus subtype 4a infected in human HuH7 cells assessed as reduction in viral replication by luciferase reporter gene assay; method in brief: as §1
Huh-7 [5] = assay: Inhibition of NS5A in Hepatitis C virus subtype 1b infected in human HuH7 cells assessed as reduction in viral replication by luciferase reporter gene assay; method in brief: as §1
Huh-7 [6] = assay: Inhibition of NS5A in Hepatitis C virus subtype 1a infected in human HuH7 cells assessed as reduction in viral replication by luciferase reporter gene assay; method in brief: as §1
[7] = tested on: T1, Nonstructural protein 5A (Hepatitis C virus), Q5L478 [Y93H]; assay: Inhibition of NS5A Y93H mutant in Hepatitis C virus subtype 1a infected in human HuH7 cells assessed as reduction in viral replication by luciferase reporter gene assay; conditions: Huh-7; method in brief: as §2
T1 sequence (whole entry): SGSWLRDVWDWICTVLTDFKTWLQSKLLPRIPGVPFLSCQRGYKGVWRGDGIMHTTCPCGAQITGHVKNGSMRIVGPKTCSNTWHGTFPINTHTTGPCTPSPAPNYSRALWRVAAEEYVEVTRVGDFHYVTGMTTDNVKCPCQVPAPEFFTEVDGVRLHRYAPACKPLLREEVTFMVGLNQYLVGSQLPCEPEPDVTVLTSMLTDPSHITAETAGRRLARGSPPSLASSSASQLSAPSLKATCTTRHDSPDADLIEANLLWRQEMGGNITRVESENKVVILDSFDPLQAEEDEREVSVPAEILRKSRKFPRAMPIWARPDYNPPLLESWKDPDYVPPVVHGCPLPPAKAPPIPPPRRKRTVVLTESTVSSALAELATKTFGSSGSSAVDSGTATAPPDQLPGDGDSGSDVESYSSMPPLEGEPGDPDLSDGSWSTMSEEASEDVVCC

| SMILES | EC90 (Huh-7 [1]) | EC90 [2] | EC90 (Huh-7 [3]) | EC90 (Huh-7 [4]) | EC90 (Huh-7 [5]) | EC90 (Huh-7 [6]) | EC90 [7] |
| --- | --- | --- | --- | --- | --- | --- | --- |
| COC(=O)N[C@H](C(=O)N1CCC[C@H]1c1ncc(-c2cc(F)c3c(c2)OC(c2ccc4c(c2)OCCC4(F)F)n2c-3cc3cc(-c4cnc([C@@H]5CCCN5C(=O)[C@@H](NC(=O)OC)C(C)C)[nH]4)ccc32)[nH]1)C(C)C (stereo not given in full) | 0.007 nM | 0.01 nM | 0.2 nM | 0.002 nM | 0.002 nM | 0.002 nM | 0.7 nM |
| COC(=O)N[C@H](C(=O)N1CCC[C@H]1c1ncc(-c2cc(F)c3c(c2)OC(c2ccc4c(c2)OC(C)(C)CC4)n2c-3cc3cc(-c4cnc([C@@H]5CCCN5C(=O)[C@@H](NC(=O)OC)C(C)C)[nH]4)ccc32)[nH]1)C(C)C (stereo not given in full) | 0.02 nM | – | 2 nM | – | – | 0.005 nM | 1 nM |
| COC(=O)N[C@H](C(=O)N1CCC[C@H]1c1ncc(-c2cc(F)c3c(c2)OC(c2ccc4c(c2)O[C@@H](C)CC4)n2c-3cc3cc(-c4cnc([C@@H]5CCCN5C(=O)[C@@H](NC(=O)OC)C(C)C)[nH]4)ccc32)[nH]1)C(C)C (stereo not given in full) | 0.009 nM | 0.04 nM | 0.7 nM | 0.007 nM | 0.005 nM | 0.007 nM | 0.9 nM |
| COC(=O)N[C@H](C(=O)N1CCC[C@H]1c1ncc(-c2cc(F)c3c(c2)OC(c2ccc4c(c2)CCC(C)(C)O4)n2c-3cc3cc(-c4cnc([C@@H]5CCCN5C(=O)[C@@H](NC(=O)OC)C(C)C)[nH]4)ccc32)[nH]1)C(C)C (stereo not given in full) | 0.03 nM | – | 2 nM | – | – | 0.005 nM | 0.9 nM |
| COC(=O)N[C@H](C(=O)N1CCC[C@H]1c1ncc(-c2cc(F)c3c(c2)OC(c2ccc4c(c2)CC[C@H](C)O4)n2c-3cc3cc(-c4cnc([C@@H]5CCCN5C(=O)[C@@H](NC(=O)OC)C(C)C)[nH]4)ccc32)[nH]1)C(C)C (stereo not given in full) | 0.01 nM | – | 7 nM | – | – | 0.004 nM | 3 nM |
| COC(=O)N[C@H](C(=O)N1CCC[C@H]1c1ncc(-c2cc(F)c3c(c2)OC(c2ccc4c(c2)COC4)n2c-3cc3cc(-c4cnc([C@@H]5CCCN5C(=O)[C@@H](NC(=O)OC)C(C)C)[nH]4)ccc32)[nH]1)C(C)C (stereo not given in full) | 0.02 nM | – | 2 nM | – | – | 0.003 nM | 5 nM |
| COC(=O)N[C@H](C(=O)N1CCC[C@H]1c1ncc(-c2cc(F)c3c(c2)OC(c2ccc4c(c2)OCO4)n2c-3cc3cc(-c4cnc([C@@H]5CCCN5C(=O)[C@@H](NC(=O)OC)C(C)C)[nH]4)ccc32)[nH]1)C(C)C (stereo not given in full) | 1 nM | 0.2 nM | 3 nM | – | – | 0.008 nM | 4 nM |
| COC(=O)N[C@H](C(=O)N1CCC[C@H]1c1ncc(-c2cc(F)c3c(c2)OC(c2ccc4c(c2)CC[C@@H](C)O4)n2c-3cc3cc(-c4cnc([C@@H]5CCCN5C(=O)[C@@H](NC(=O)OC)C(C)C)[nH]4)ccc32)[nH]1)C(C)C (stereo not given in full) | 0.02 nM | – | 7 nM | – | – | 0.005 nM | 2 nM |
| COC(=O)N[C@H](C(=O)N1CCC[C@H]1c1ncc(-c2cc(F)c3c(c2)OC(c2ccc4c(c2)OC(F)(F)O4)n2c-3cc3cc(-c4cnc([C@@H]5CCCN5C(=O)[C@@H](NC(=O)OC)C(C)C)[nH]4)ccc32)[nH]1)C(C)C (stereo not given in full) | 0.1 nM | 0.5 nM | 5 nM | – | – | 0.004 nM | 8 nM |
| COC(=O)N[C@H](C(=O)N1CCC[C@H]1c1ncc(-c2cc(F)c3c(c2)OC(c2ccc4c(c2)CC2CC2(C)O4)n2c-3cc3cc(-c4cnc([C@@H]5CCCN5C(=O)[C@@H](NC(=O)OC)C(C)C)[nH]4)ccc32)[nH]1)C(C)C (mixture of isomers) | 0.03 nM | – | 5 nM | – | – | 0.005 nM | 1 nM |
| COC(=O)N[C@H](C(=O)N1CCC[C@H]1c1ncc(-c2cc(F)c3c(c2)OC(c2ccc4ccccc4c2)n2c-3cc3cc(-c4cnc([C@@H]5CCCN5C(=O)[C@@H](NC(=O)OC)C(C)C)[nH]4)ccc32)[nH]1)C(C)C (stereo not given in full) | 0.04 nM | 0.2 nM | 1 nM | – | – | 0.02 nM | 7 nM |
| COC(=O)N[C@H](C(=O)N1CCC[C@H]1c1ncc(-c2cc(F)c3c(c2)OC(c2ccc4c(c2)CCCC4)n2c-3cc3cc(-c4cnc([C@@H]5CCCN5C(=O)[C@@H](NC(=O)OC)C(C)C)[nH]4)ccc32)[nH]1)C(C)C (stereo not given in full) | 0.01 nM | – | 2 nM | – | – | 0.005 nM | 2 nM |
| COC(=O)N[C@H](C(=O)N1CCC[C@H]1c1ncc(-c2cc(F)c3c(c2)OC(c2ccc4c(c2)CCCO4)n2c-3cc3cc(-c4cnc([C@@H]5CCCN5C(=O)[C@@H](NC(=O)OC)C(C)C)[nH]4)ccc32)[nH]1)C(C)C (stereo not given in full) | 0.02 nM | – | 7 nM | – | – | 0.003 nM | 4 nM |
| COC(=O)N[C@H](C(=O)N1CCC[C@H]1c1ncc(-c2cc(F)c3c(c2)OC(c2ccc4c(c2)OCC(=O)N4)n2c-3cc3cc(-c4cnc([C@@H]5CCCN5C(=O)[C@@H](NC(=O)OC)C(C)C)[nH]4)ccc32)[nH]1)C(C)C (stereo not given in full) | 0.4 nM | – | 22 nM | – | – | 0.01 nM | 32 nM |
| COC(=O)N[C@H](C(=O)N1CCC[C@H]1c1ncc(-c2cc(F)c3c(c2)OC(c2ccc4c(c2)O[C@H](C)CC4)n2c-3cc3cc(-c4cnc([C@@H]5CCCN5C(=O)[C@@H](NC(=O)OC)C(C)C)[nH]4)ccc32)[nH]1)C(C)C (stereo not given in full) | 0.01 nM | 0.02 nM | 0.9 nM | 0.005 nM | 0.005 nM | 0.003 nM | 0.7 nM |
| COC(=O)N[C@H](C(=O)N1CCC[C@H]1c1ncc(-c2cc(F)c3c(c2)OC(c2ccc4c(c2)OCC(=O)N4C)n2c-3cc3cc(-c4cnc([C@@H]5CCCN5C(=O)[C@@H](NC(=O)OC)C(C)C)[nH]4)ccc32)[nH]1)C(C)C (stereo not given in full) | 0.01 nM | – | 2 nM | – | – | 0.002 nM | 3 nM |
| COC(=O)N[C@H](C(=O)N1CCC[C@H]1c1ncc(-c2cc(F)c3c(c2)OC(c2ccc4c(c2)COCC4)n2c-3cc3cc(-c4cnc([C@@H]5CCCN5C(=O)[C@@H](NC(=O)OC)C(C)C)[nH]4)ccc32)[nH]1)C(C)C (stereo not given in full) | 0.02 nM | – | 4 nM | – | – | 0.003 nM | 2 nM |
| COC(=O)N[C@H](C(=O)N1CCC[C@H]1c1ncc(-c2cc(F)c3c(c2)OC(c2ccc4c(c2)OCC4)n2c-3cc3cc(-c4cnc([C@@H]5CCCN5C(=O)[C@@H](NC(=O)OC)C(C)C)[nH]4)ccc32)[nH]1)C(C)C (mixture of isomers) | 0.1 nM | 0.5 nM | 3 nM | – | – | 0.02 nM | 6 nM |
| COC(=O)N[C@H](C(=O)N1CCC[C@H]1c1ncc(-c2cc(F)c3c(c2)OC(c2cccc4ccccc24)n2c-3cc3cc(-c4cnc([C@@H]5CCCN5C(=O)[C@@H](NC(=O)OC)C(C)C)[nH]4)ccc32)[nH]1)C(C)C (stereo not given in full) | 0.1 nM | 0.09 nM | 31 nM | – | – | 0.01 nM | 32 nM |
| COC(=O)N[C@H](C(=O)N1CCC[C@H]1c1ncc(-c2cc(F)c3c(c2)OC(c2ccc4cccnc4c2)n2c-3cc3cc(-c4cnc([C@@H]5CCCN5C(=O)[C@@H](NC(=O)OC)C(C)C)[nH]4)ccc32)[nH]1)C(C)C (stereo not given in full) | 0.3 nM | 0.2 nM | 3 nM | – | – | 0.01 nM | 4 nM |

Source: ChEMBL document CHEMBL4715796, “Discovery of Chromane Containing Hepatitis C Virus (HCV) NS5A Inhibitors with Improved Potency against Resistance-Associated Variants” (J Med Chem, 2016)
